Data published in ChEMBL document CHEMBL3425456, “Boronic acid-containing CXCR1/2 antagonists: Optimization of metabolic stability, in vivo evaluation, and a proposed receptor binding model” (Bioorg Med Chem Lett, 2015).
One block for each compound: values may come before it. Activity calls are given as the source filed them. The calls are words filed in the database; no cut-off is given here.

What was measured:
[1] = biological target: T1, Interleukin-8 receptors, CXCR1/CXCR2 (Homo sapiens, UniProt P25025+P25024); assay: Antagonist activity at CXCR1/CXCR2 in human PMN cells assessed as inhibition of GROalpha-mediated intracellular calcium release; format: functional, cell-based
T1 sequence (P25025 whole entry): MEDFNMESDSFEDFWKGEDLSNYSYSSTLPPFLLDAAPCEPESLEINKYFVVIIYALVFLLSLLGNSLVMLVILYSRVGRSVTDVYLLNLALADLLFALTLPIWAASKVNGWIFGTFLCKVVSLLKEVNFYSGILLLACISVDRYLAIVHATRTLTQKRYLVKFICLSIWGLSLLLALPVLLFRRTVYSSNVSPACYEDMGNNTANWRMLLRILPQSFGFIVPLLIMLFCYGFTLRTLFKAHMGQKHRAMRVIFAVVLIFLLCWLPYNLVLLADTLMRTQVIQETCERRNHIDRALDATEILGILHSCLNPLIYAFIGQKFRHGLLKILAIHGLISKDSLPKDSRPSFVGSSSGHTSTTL
T1 sequence (P25024 whole entry): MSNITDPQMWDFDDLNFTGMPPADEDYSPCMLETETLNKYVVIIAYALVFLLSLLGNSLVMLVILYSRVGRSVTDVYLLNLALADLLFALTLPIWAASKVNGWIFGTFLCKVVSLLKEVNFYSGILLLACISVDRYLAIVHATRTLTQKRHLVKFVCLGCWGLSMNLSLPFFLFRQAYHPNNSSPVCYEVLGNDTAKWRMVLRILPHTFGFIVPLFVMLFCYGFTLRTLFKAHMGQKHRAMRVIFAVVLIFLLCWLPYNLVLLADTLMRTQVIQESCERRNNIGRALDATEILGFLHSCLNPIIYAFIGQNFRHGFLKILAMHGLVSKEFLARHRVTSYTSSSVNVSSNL

Rattus norvegicus [2] = assay: AUC in rat at 1 mg/kg, iv by LC-MS/MS analysis; format: ADME, organism-based, Plasma; parameters: dose 1 mg/kg, route intravenous; conditions: in vivo
Method in brief: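 Rats were dosed intravenously at 1 mg/kg. Plasma levels were measured by LC-MS/MS against a calibration curve of compound spiked into rat plasma and run alongside the samples. AUC was taken from the plasma concentration vs. time curve.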

[3] = Metabolic stability in monkey liver microsomes assessed as compound remaining at 1 uM after 60 mins by LC-MS analysis; format: ADME, Macaca mulatta; conditions: rhesus monkey, 1 h
Method in brief: (§1)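 Compound at 1 µM was incubated with rat or monkey liver microsomes for 60 min at 37°C. Samples taken at 0 and 60 min were analysed by LC-MS for % parent remaining.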

[4] = biological target: T2, C-X-C chemokine receptor type 2 (Homo sapiens, UniProt P25025); assay: Inhibition of CXCR2 (unknown origin) transfected with RBL cells; format: cell-based
T2 sequence (P25025 whole entry): T1 sequence (P25025 whole entry)
Method in brief: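 RBL cells stably transfected with CXCR2 were used to measure antagonist activity at the receptor.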

[5] = biological target: T3, C-X-C chemokine receptor type 1 (Homo sapiens, UniProt P25024); assay: Inhibition of CXCR1 (unknown origin) transfected with RBL cells; format: cell-based
T3 sequence (P25024 whole entry): T1 sequence (P25024 whole entry)

Rattus norvegicus [6] = assay: AUC in rat at 1 mg/kg, po by LC-MS/MS analysis; format: ADME, organism-based, Plasma; parameters: dose 1 mg/kg, route oral; conditions: in vivo, BLD = below limit of detection
Method in brief: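 Rats were dosed at 1 mg/kg by oral gavage. Plasma levels were measured by LC-MS/MS against a concurrently run calibration curve of compound spiked into rat plasma.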

[7] = biological target: T2, C-X-C chemokine receptor type 2; assay: Inhibition of CXCR2 (unknown origin) expressed in PathHunter celline by beta-arrestin assay
Liver microsome = assay: Metabolic stability in rat liver microsomes assessed as compound remaining at 1 uM after 60 mins by LC-MS analysis; format: ADME; conditions: 1 h; method in brief: as §1
Rattus norvegicus [8] = assay: Inhibition of neutrophil influx in ozone Sprague-Dawley rat model of pulmonary inflammation assessed as decrease in PMN influx into lungs at 1 mg/kg, iv after 24 hrs; format: functional, organism-based; parameters: dose 1 mg/kg
Method in brief: (§2)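 Sprague-Dawley rats, n = 4 per group, were dosed iv at 1 mg/kg (or vehicle) at t = 0, 5 and 9 h. They were exposed to air or 1 ppm ozone for 4 h and sacrificed at 24 h for bronchoalveolar lavage. BALF cells were Wright-Giemsa stained and counted (PMNs, macrophages). BALF protein was measured by Bradford assay as lung leakage.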

Rattus norvegicus [9] = assay: Inhibition of macrophage influx in ozone Sprague-Dawley rat model of pulmonary inflammation at 1 mg/kg, iv after 24 hrs; format: functional, organism-based; parameters: dose 1 mg/kg; method in brief: as §2
Rattus norvegicus [10] = assay: Inhibition of lung leakage in ozone Sprague-Dawley rat model of pulmonary inflammation at 1 mg/kg, iv after 24 hrs; format: functional, organism-based; parameters: dose 1 mg/kg; method in brief: as §2

SMILES: COc1cc(CSc2ccc(C(=O)Nc3ccc(F)cc3)cn2)c(B(O)O)cc1OC
- IC50 [1]: > 10000 nM

SMILES: O=C(Nc1ccc(F)cc1)c1ccc(SCCc2ccccc2B(O)O)nc1
- IC50 [1]: 387 nM

SMILES: O=C(Nc1ccc(F)cc1)c1ccc(SCc2cc(OC(F)(F)F)ccc2B(O)O)nc1
- AUC (Rattus norvegicus [2]): 5.4 µM·h
- Stability [3]: 95%
- inhibition (Rattus norvegicus [8]): Active
- inhibition (Rattus norvegicus [9]): Active
- inhibition (Rattus norvegicus [10]): Active
- AUC (Rattus norvegicus [6]): BLD
- Stability (Liver microsome): 92%

SMILES: O=C(Nc1ccc(F)cc1)c1ccc(SCc2ccc(B(O)O)cc2)nc1
- IC50 [1]: 90 nM

SMILES: COc1ccc(B(O)O)c(CSc2ccc(C(=O)Nc3ccc(F)cc3)cn2)c1
- IC50 [1]: 80 nM

Other lines, results leading:

- IC50 [1]: 1220 nM
SMILES: O=C(Nc1ccc(F)cc1)c1ccc(SCc2cccc(B(O)O)c2)nc1

- IC50 [1]: > 10000 nM
SMILES: O=C(Nc1ccc(F)cc1)c1ccc(SCc2cc3c(cc2B(O)O)OCO3)nc1

- AUC (Rattus norvegicus [2]): 0.39 µM·h
- Stability [3]: 25%
- IC50 [4]: 356 nM
- IC50 [5]: 903 nM
- IC50 [1]: 38 nM
- AUC (Rattus norvegicus [6]): BLD
- IC50 [7]: 730 nM
- Stability (Liver microsome): 37%
SMILES: O=C(Nc1ccc(F)cc1)c1ccc(SCc2ccccc2B(O)O)nc1

- IC50 [1]: 52 nM
SMILES: O=C(Nc1ccc(F)cc1)c1ccc(SCc2cc(F)ccc2B(O)O)nc1

- IC50 [1]: 689 nM
SMILES: O=C(Nc1ccc(F)cc1)c1ccc(SCCCCB(O)O)nc1
